Experimental data reported in ChEMBL document CHEMBL1275359, “Pro-apoptotic activity of lipidic α-amino acids isolated from Protopalythoa variabilis” (Bioorg Med Chem, 2010).
Calls of active or inactive are those of the source.

Experiments:
Assay type in all cases: functional, cell-based
[1] = test system: MDA-MB-435; assay: Cytotoxicity against human MDA-MB-435 cells at 5 ug/ml after 72 hrs by MTT assay
In short: (§1)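 Cells kept in log-phase growth in RPMI-1640 with 2 mM glutamine, 10% fetal calf serum, streptomycin and 100 U/ml penicillin at 37 °C, 5% CO₂. Single concentration of 5 µg/ml applied for 72 h. Growth read by MTT, reported as percent growth inhibition relative to untreated cells. Data from three to four experiments.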

[2] = test system: HCT-8; assay: Cytotoxicity against human HCT8 cells at 5 ug/ml after 72 hrs by MTT assay; in short: as §1
[3] = test system: HL-60; assay: Cytotoxicity against human HL60 cells at 5 ug/ml after 72 hrs by MTT assay; in short: as §1
[4] = test system: SF-295; assay: Cytotoxicity against human SF295 cells at 5 ug/ml after 72 hrs by MTT assay; in short: as §1

Measured: Activity

CCCCCCCCCCC(N)C(=O)OC (stereo not drawn)
active: [1] | [2] | [3] | [4]

CCCCCCCCC(N)C(=O)OC (stereo not drawn)
active: [1] | [2] | [3] | [4]
